Results reported in ChEMBL document CHEMBL5230171, “Expanding the structure-activity relationships of alkynyl diphenylurea scaffold as promising antibacterial agents” (RSC Med Chem, 2023).
In brackets after ≈: the same amount, converted by molar mass. Activity calls are given as the source filed them.

Tests used:
Streptococcus pneumoniae = experiment: Antibacterial activity against Streptococcus pneumoniae 700677 assessed as inhibition of bacterial growth incubated for 18 to 20 hrs by CLSI protocol based broth microdilution method; format: functional; conditions: time 18-20 hrs
In short: (§1)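 Streptococci were diluted from a 0.5 McFarland suspension in cation-adjusted Mueller Hinton broth with 5% lysed horse blood. They were incubated with serial dilutions of test agent in broth microdilution, and the MIC was recorded.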

Staphylococcus aureus [1] = experiment: Antibacterial activity against methicillin resistant Staphylococcus aureus NRS384 USA300 infected in Balb/c mouse model of skin infection assessed as reduction in bacterial burden in skin lesions administered topically twice daily for three consecutive days from day 4 to 6 and measured 24 hrs post last dose; format: functional; conditions: route top; time 4 day
In short: (§2)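 Mice were anesthetized with 2,2,2-tribromoethanol and injected subcutaneously with 100 μL containing 2 × 10^9 CFU MRSA USA300 in 0.5% HPMC in saline. Topical treatment used a petroleum jelly vehicle, with a fusidic acid positive control. Lesions were photographed 24 h after the last dose. A ~1.5 cm2 skin patch (homogenized in 1 mL saline) and the spleen (in 0.5 mL) were serially diluted and plated on MSA at 37 °C overnight for CFU.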

Staphylococcus aureus [2] = experiment: Induction of drug resistance in methicillin resistant Staphylococcus aureus NRS384 USA300 assessed as change in MIC measured after 4 passages by broth microdilution method; format: functional, organism-based
In short: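 Multi-step resistance in MRSA USA300 over 14 consecutive passages, with rifampicin as the control antibiotic. The MIC was determined by broth microdilution at each passage. Resistance was defined as a greater than four-fold rise over the initial MIC.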

Staphylococcus aureus [3] = experiment: Antibacterial activity against methicillin resistant Staphylococcus aureus 123 assessed as inhibition of bacterial growth at 0.5 ug/ml incubated for 18 to 20 hrs by CLSI protocol based broth microdilution method; format: functional, organism-based; conditions: dose 0.5 µg/ml, time 18-20 hrs
Staphylococcus aureus [4] = experiment: Antibacterial activity against methicillin resistant Staphylococcus aureus NRS384 USA300 infected in Balb/c mouse model of skin infection assessed as healing administered topically twice daily for three consecutive days from day 4 to 6 and measured 24 hrs post last dose; format: functional, organism-based; conditions: route top, time 4.0 day; in short: as §2
Staphylococcus aureus [5] = experiment: Antibacterial activity against vancomycin resistant Staphylococcus aureus 10 assessed as inhibition of bacterial growth at 0.5 ug/ml incubated for 18 to 20 hrs by CLSI protocol based broth microdilution method; format: functional, organism-based; conditions: dose 0.5 µg/ml, time 18-20 hrs
Staphylococcus aureus [6] = experiment: Antibacterial activity against vancomycin resistant Staphylococcus aureus 9 assessed as inhibition of bacterial growth at 0.5 ug/ml incubated for 18 to 20 hrs by CLSI protocol based broth microdilution method; format: functional, organism-based; conditions: dose 0.5 µg/ml, time 18-20 hrs
Staphylococcus aureus [7] = experiment: Antibacterial activity against methicillin resistant Staphylococcus aureus 386 assessed as inhibition of bacterial growth incubated for 18 to 20 hrs by CLSI protocol based broth microdilution method; format: functional; conditions: time 18-20 hrs
In short: (§3)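 Broth microdilution against staphylococcal clinical isolates. Each strain was prepared as a 0.5 McFarland suspension and diluted in cation-adjusted Mueller Hinton broth to ~5 × 10^5 CFU mL−1. Serial dilutions of test agents in DMSO stock were incubated with the bacteria, and the MIC was recorded.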

Streptococcus pyogenes = experiment: Antibacterial activity against Streptococcus pyogenes MGAS 1882 assessed as inhibition of bacterial growth incubated for 18 to 20 hrs by CLSI protocol based broth microdilution method; format: functional; conditions: time 18-20 hrs; in short: as §1
[8] = Hemolytic activity in rabbit erythrocytes at 16 ug/ml incubated for 30 mins by absorbance based assay; format: toxicity, cell-based, Oryctolagus cuniculus, Erythrocyte; conditions: at 16 µg/mL, read-out: Activity
In short: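 Rabbit erythrocytes were washed three times in PBS pH 7.4 and adjusted to A540 0.8. They were mixed 1:1 with compound (final 16, 32, 64 μg mL−1) for 30 min at 37 °C. After centrifugation at 13 000 × g for 5 min, supernatant A540 was read as % of 1% Triton X-100 complete hemolysis. PBS served as negative control. Each concentration was run twice.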

Staphylococcus aureus [9] = experiment: Antibacterial activity against methicillin resistant Staphylococcus aureus 385 assessed as inhibition of bacterial growth incubated for 18 to 20 hrs by CLSI protocol based broth microdilution method; format: functional; conditions: time 18-20 hrs; in short: as §3
Staphylococcus aureus [10] = experiment: Antibacterial activity against methicillin sensitive Staphylococcus aureus 6538 assessed as inhibition of bacterial growth at 0.5 ug/ml incubated for 18 to 20 hrs by CLSI protocol based broth microdilution method; format: functional, organism-based; conditions: dose 0.5 µg/ml, time 18-20 hrs
In short: (§4)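 Staphylococcal and E. coli strains were diluted from a 0.5 McFarland suspension in cation-adjusted Mueller Hinton broth to ~5 × 10^5 CFU mL−1. They were incubated with serial dilutions of test agent in broth microdilution, and the MIC was recorded.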

Staphylococcus aureus [11] = experiment: Antibacterial activity against methicillin resistant Staphylococcus aureus 123 assessed as inhibition of bacterial growth incubated for 18 to 20 hrs by CLSI protocol based broth microdilution method; format: functional; conditions: time 18-20 hrs; in short: as §3
Staphylococcus aureus [12] = experiment: Post antibiotic effect against methicillin resistant Staphylococcus aureus NRS384 USA300 assessed as time required for 1 log10 increase in CFU at 5 times of MIC incubated for 2 hrs followed by replacement with drug free medium and measured after 18-24 hrs; format: functional
In short: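 MRSA USA300 at ~10^6 CFU mL−1 was exposed for 2 h to 5× MIC of test agent, with vancomycin or DMSO as controls. Drug was removed by 1:1000 dilution in fresh TSB. Cultures were incubated at 37 °C with 180 rpm shaking and sampled hourly for 8 h, with viable counts on MSA read after 18–24 h. PAE = T − C, where T and C are the times for a 1 log10 rise in the test and control cultures.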

Streptococcus mutans = experiment: Antibacterial activity against Streptococcus mutans 25175 assessed as inhibition of bacterial growth incubated for 18 to 20 hrs by CLSI protocol based broth microdilution method; format: functional; conditions: time 18-20 hrs; in short: as §1
Staphylococcus aureus [13] = experiment: Antibacterial activity against vancomycin resistant Staphylococcus aureus 9 assessed as inhibition of bacterial growth incubated for 18 to 20 hrs by CLSI protocol based broth microdilution method; format: functional; conditions: time 18-20 hrs; in short: as §3
Enterococcus faecalis = experiment: Antibacterial activity against Enterococcus faecalis 51299 assessed as inhibition of bacterial growth incubated for 18 to 20 hrs by CLSI protocol based broth microdilution method; format: functional; conditions: time 18-20 hrs
In short: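 Enterococci and L. monocytogenes were diluted from a 0.5 McFarland suspension in TSB. They were incubated with serial dilutions of test agent in broth microdilution, and the MIC was recorded.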

Staphylococcus aureus [14] = experiment: Antibacterial activity against methicillin resistant Staphylococcus aureus 386 assessed as inhibition of bacterial growth at 0.5 ug/ml incubated for 18 to 20 hrs by CLSI protocol based broth microdilution method; format: functional, organism-based; conditions: dose 0.5 µg/ml, time 18-20 hrs
Vero = experiment: Cytotoxicity against African green monkey Vero cells assessed as reduction in cell viability at 64 ug/ml incubated for 24 hrs by MTS assay; format: toxicity, cell-based; conditions: chlorocebus sabaeus, dose 64 µg/ml
In short: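 Vero or HaCaT cells were exposed to 32, 64 and 128 μg mL−1 compound in triplicate for 24 h at 37 °C, 5% CO2, with a DMSO control. MTS was then added for 4 h and OD490 read. Analysis used two-way ANOVA with Dunnett's post hoc test (p < 0.05).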

Staphylococcus aureus [15] = experiment: Antibacterial activity against methicillin resistant Staphylococcus aureus 119 assessed as inhibition of bacterial growth at 0.5 ug/ml incubated for 18 to 20 hrs by CLSI protocol based broth microdilution method; format: functional, organism-based; conditions: dose 0.5 µg/ml, time 18-20 hrs
[16] = test system: Staphylococcus epidermidis; experiment: Antibacterial activity against Staphylococcus epidermidis 101 assessed as inhibition of bacterial growth incubated for 18 to 20 hrs by CLSI protocol based broth microdilution method; format: functional; conditions: time 18-20 hrs; in short: as §4
Staphylococcus aureus [17] = experiment: Antibacterial activity against methicillin resistant Staphylococcus aureus 384 assessed as inhibition of bacterial growth at 0.5 ug/ml incubated for 18 to 20 hrs by CLSI protocol based broth microdilution method; format: functional, organism-based; conditions: dose 0.5 µg/ml, time 18-20 hrs

SMILES: C/C(=N\NC(=N)N)c1ccc(NC(=O)Nc2ccc(C#Cc3ccccc3)cc2)cc1
- MIC (Streptococcus pneumoniae): 0.5 µg/mL (≈ 1.22 µM)
- Activity (Staphylococcus aureus [1]): 0.5 log10CFU/ml
- Activity (Staphylococcus aureus [2]): inactive
- Activity (Staphylococcus aureus [3]): Active
- Activity (Staphylococcus aureus [4]): Active
- Activity (Staphylococcus aureus [5]): Active
- Activity (Staphylococcus aureus [6]): Active
- MIC (Staphylococcus aureus [7]): 0.5 µg/mL (≈ 1.22 µM)
- MIC (Streptococcus pyogenes): 0.5 µg/mL (≈ 1.22 µM)
- hemolysis at 0.5 h, 16 ug/ml [8]: 2%
- MIC (Staphylococcus aureus [9]): 0.5 µg/mL (≈ 1.22 µM)
- Activity (Staphylococcus aureus [10]): Active
- MIC (Staphylococcus aureus [11]): 0.5 µg/mL (≈ 1.22 µM)
- Time (Staphylococcus aureus [12]): 5 h
- MIC (Streptococcus mutans): 0.5 µg/mL (≈ 1.22 µM)
- MIC (Staphylococcus aureus [13]): 0.5 µg/mL (≈ 1.22 µM)
- MIC (Enterococcus faecalis): 0.5 µg/mL (≈ 1.22 µM)
- Activity (Staphylococcus aureus [14]): Active
- Activity (Vero): Non-Toxic
- Activity (Staphylococcus aureus [15]): Active
- MIC [16]: 0.5 µg/mL (≈ 1.22 µM)
- Activity (Staphylococcus aureus [17]): Active
